Broadly, the IC50 is the concentration at which inhibition is half-maximal. Read a low IC50 as greater potency in that assay.

Test [1] has as its target T1, Human immunodeficiency virus type 1 integrase (Human immunodeficiency virus 1, UniProt Q7ZJM1). Kind of test: Inhibition of wild-type HIV1 integrase 3'-processing activity using [32P]-labeled linear oligonucleotide substrate by polyacrylamide gel electrophoresis. The method in brief: (§1)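 Wild-type IN (final 200 nM) preincubated with inhibitor for 30 min at 30 °C in buffer containing 50 mM NaCl, 1 mM HEPES pH 7.5, 50 μM EDTA, 50 μM DTT, 10% glycerol, 7.5 mM MnCl2, 0.1 mg/mL BSA, 10 mM 2-mercaptoethanol, 10% DMSO, 25 mM MOPS pH 7.2. Then 20 nM 5'-32P-labeled annealed 21-mer duplex added, 1 h more. Quenched with formamide loading dye. IC50 from log concentration vs percent inhibition.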

For test [2], the target named is T1, Human immunodeficiency virus type 1 integrase. Nature of the test: Inhibition of wild-type HIV1 integrase strand transfer activity using [32P]-labeled linear oligonucleotide substrate by polyacrylamide gel electrophoresis. The method in brief:
as §1

T1 sequence (Q7ZJM1 whole entry): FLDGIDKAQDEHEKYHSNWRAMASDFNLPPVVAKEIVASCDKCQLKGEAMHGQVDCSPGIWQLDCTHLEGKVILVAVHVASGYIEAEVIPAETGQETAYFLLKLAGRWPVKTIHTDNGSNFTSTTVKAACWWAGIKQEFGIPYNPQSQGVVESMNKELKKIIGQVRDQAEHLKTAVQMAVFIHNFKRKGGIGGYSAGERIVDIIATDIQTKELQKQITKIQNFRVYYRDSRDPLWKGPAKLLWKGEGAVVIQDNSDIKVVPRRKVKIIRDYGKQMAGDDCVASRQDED

In the case of `O=C(CC(=O)c1cccc(OCc2ccccc2)c1)C(=O)N1CCN(C(=O)C(=O)CC(=O)c2cccc(OCc3ccccc3)c2)CC1`, the IC50 in test [1] stood at 56 µM; in test [2], 1.8 µM.
For `Cc1cc(C(=O)/C=C(\O)C(=O)O)ccc1Cl` the same measures were 94 µM and 4.7 µM.
The corresponding values for `O=C(O)/C(O)=C/C(=O)c1ccccc1Cl` are greater than 100 µM and 17 µM.
Take `O=C(O)/C(O)=C/C(=O)c1ccccc1F`: the IC50 in test [1] is greater than 100 µM; in test [2], 58 µM.
With `COC(=O)/C(O)=C/C(=O)c1ccc(OC)c(OCc2ccccc2)c1`, the results for the IC50 in test [1] and in test [2] were greater than 100 µM and 16 µM, respectively.
The corresponding values for `O=C(CC(=O)c1cccc(OCc2ccccc2)c1)C(=O)OC1CCN(C(=O)C(=O)CC(=O)c2cccc(OCc3ccccc3)c2)CC1` are 91 µM and 3 µM.
For `O=C(CC(=O)c1cccc(OCc2ccccc2)c1)C(=O)NC1CCC(NC(=O)C(=O)CC(=O)c2cccc(OCc3ccccc3)c2)CC1` (stereo not drawn) the same measures were greater than 100 µM and 7 µM.
The corresponding values for `O=C(CC(=O)c1cccc(OCc2ccccc2)c1)C(=O)NC1CCN(C(=O)C(=O)CC(=O)c2cccc(OCc3ccccc3)c2)CC1` are 23 µM and less than 0.4 µM.
As to `O=C(CC(=O)c1ccc(C(F)(F)F)cc1)C(=O)N1CCN(C(=O)C(=O)CC(=O)c2ccc(C(F)(F)F)cc2)CC1`, the IC50 was greater than 100 µM in test [1] and 25 µM in test [2].
Consider `O=C(O)/C(O)=C/C(=O)c1ccc(C(F)(F)F)cc1`, for which the concentration for half-maximal inhibition (IC50) in test [1] was greater than 100 µM; in test [2], 33 µM.
Turning to `COc1ccc(C(=O)/C=C(\O)C(=O)O)cc1OCc1ccccc1`, the figures for the IC50 in test [1] and in test [2] were 55 µM and less than 0.4 µM, respectively.
For `COC(=O)/C(O)=C/C(=O)c1ccccc1F` the same measures were greater than 100 µM and greater than 100 µM.
For `O=C(CC(=O)c1ccccc1F)C(=O)NC1CCC(NC(=O)C(=O)CC(=O)c2ccccc2F)CC1` (stereo not drawn) the same measures were greater than 100 µM and 55 µM.
The corresponding values for `O=C(CC(=O)c1ccccc1Cl)C(=O)N1CCN(C(=O)C(=O)CC(=O)c2ccccc2Cl)CC1` are greater than 100 µM and greater than 100 µM.
As for `O=C(CC(=O)c1ccc(F)cc1)C(=O)NC1CCN(C(=O)C(=O)CC(=O)c2ccc(F)cc2)CC1`, the IC50 in test [1] was greater than 100 µM; in test [2], 88 µM.
For `O=C(CC(=O)c1ccc(F)cc1)C(=O)N1CCN(C(=O)C(=O)CC(=O)c2ccc(F)cc2)CC1` the same measures were greater than 100 µM and 29 µM.
For `COC(=O)/C(O)=C/C(=O)c1cccc(NC(=O)OCc2ccccc2)c1` the same measures were 99 µM and 7 µM.
The corresponding values for `COC(=O)/C(O)=C/C(=O)c1cccc(Cc2ccccc2F)c1` are 26 µM and 0.6 µM.
For the compound `COC(=O)/C(O)=C/C(=O)c1cccc(N(Cc2ccccc2)Cc2ccccc2)c1`, the IC50 in test [1] and in test [2] was greater than 100 µM throughout.
In the case of `O=C(O)/C(O)=C/C(=O)c1ccccc1`, the IC50 in test [1] is greater than 100 µM; in test [2], 24.2 µM.
On to `COc1cccc(C(=O)CC(=O)C(=O)NC2CCC(NC(=O)C(=O)CC(=O)c3cccc(OC)c3)CC2)c1` (stereo not drawn), for which the half-inhibitory concentration (IC50) in test [1] is greater than 100 µM; in test [2], 26 µM.
On to `COc1cccc(C(=O)CC(=O)C(=O)N2CCN(C(=O)C(=O)CC(=O)c3cccc(OC)c3)CC2)c1`, for which the values for the IC50 in test [1] and in test [2] were greater than 100 µM and 26 µM, respectively.
The corresponding values for `O=C(O)/C(O)=C/C(=O)c1ccc([N+](=O)[O-])cc1` are greater than 100 µM and 45 µM.
On to `COC(=O)/C(O)=C/C(=O)c1ccc(F)cc1`, for which the IC50 in test [1] and in test [2] was greater than 100 µM in each case.
In the case of `O=C(CC(=O)c1ccc(F)cc1)C(=O)NC1CCC(NC(=O)C(=O)CC(=O)c2ccc(F)cc2)CC1` (stereo not drawn), the IC50 in test [1] was greater than 100 µM; in test [2], 35.5 µM.
The corresponding values for `O=C(CC(=O)c1ccccc1Cl)C(=O)NC1CCN(C(=O)C(=O)CC(=O)c2ccccc2Cl)CC1` are 99 µM and 31 µM.
For the compound `COC(=O)/C(O)=C/C(=O)c1cccc(OCc2ccccc2)c1`, the IC50 in test [1] is greater than 100 µM; in test [2], 14 µM.
For `O=C(O)/C(O)=C/C(=O)c1cccc(OCc2ccccc2)c1` the same measures were 19 µM and less than 0.4 µM.
The corresponding values for `COc1cccc(C(=O)/C=C(\O)C(=O)O)c1` are greater than 100 µM and 27 µM.
The corresponding values for `O=C(CC(=O)c1ccc(C(F)(F)F)cc1)C(=O)NC1CCC(NC(=O)C(=O)CC(=O)c2ccc(C(F)(F)F)cc2)CC1` (stereo not drawn) are greater than 100 µM and 41 µM.
Consider `CCCCCC12CCC(C(=O)Nc3cccc(C(=O)CC(=O)C(=O)O)c3)(CC1)CC2`, for which the results for the IC50 in test [1] and in test [2] were greater than 100 µM and 14 µM, respectively.
Regarding `COc1cccc(C(=O)CC(=O)C(=O)NC2CCN(C(=O)C(=O)CC(=O)c3cccc(OC)c3)CC2)c1`, the IC50 in test [1] is greater than 100 µM; in test [2], 53 µM.
In the case of `CC(C)(C)OC(=O)N1CCC(NC(=O)/C(O)=C/C(=O)c2ccc(F)cc2)CC1`, the values for the IC50 in test [1] and in test [2] were greater than 100 µM and 100 µM, respectively.
The corresponding values for `O=C(CC(=O)c1ccccc1Cl)C(=O)NC1CCC(NC(=O)C(=O)CC(=O)c2ccccc2Cl)CC1` (stereo not drawn) are 92 µM and 30 µM.

(Values after ChEMBL document CHEMBL1155930, “Novel dimeric aryldiketo containing inhibitors of HIV-1 integrase: effects of the phenyl substituent and the linker orientation” (Bioorg Med Chem, 2008).)
